Results on one compound are retold here after paper PMC5034689 (Molecular Metabolism, 2016).

Structures are written as SMILES.

For one data set, the system named is DIO mice. Put plainly: Short-term TNP treatment of DIO mice. It is filed as in vivo, C57BL6 mice. To be noted: 20 mg/kg BW daily. A digest of the protocol: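 Mice fed HFD for 8 weeks received daily 20 mg/kg test compound with continued HFD (vehicle n = 6, treated n = 8). Food intake was measured after 7 days. GTT (glucose 2 g/kg i.p.) and ITT (insulin 0.75 U/kg i.p.) were done on days 12 and 17 after a 5 h fast. Tissues were taken on day 18. Akt S473 was immunoblotted from RIPA lysates, with densitometry n = 3.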

A further data set deals with IP6K1-KO mice. Put plainly: Long-term TNP for reversal of DIO in IP6K1-KO mice. It is filed as in vivo. A digest of the protocol:
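Inbred IP6K1-KO mice (seventh generation) and WT littermates, n = 4/group, received HFD for 8 weeks, then daily injections (10 mg/kg) with continued HFD for 10 weeks. GTT was done at week 5: 5 h fast, glucose 2 g/kg i.p., tail-vein glucometer readings including time 0. After 10 weeks, fat, lean and fluid masses were measured by LF-NMR, and mice were sacrificed after a 5 h fast.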

A short description of data set [1]: Hepatic microsomal stability, human. The format is in vitro ADME. To be noted: liver microsomes, pH 7.4. A digest of the protocol:
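Test compound (1 μM) was incubated with liver microsomes (1 mg/ml) and 1 mM NADPH in 100 mM potassium phosphate, pH 7.4. Aliquots were taken at 0, 5, 10, 20, 40 and 60 min and analysed by LC-MS/MS. Loss of parent was expressed as half-life.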
In general terms: Liver microsomes are vesicles of endoplasmic reticulum, rich in cytochrome P450 enzymes.

The target of the next data set is T1, CYP1A2 (Homo sapiens, UniProt P05177).
T1 sequence (P05177 1-516): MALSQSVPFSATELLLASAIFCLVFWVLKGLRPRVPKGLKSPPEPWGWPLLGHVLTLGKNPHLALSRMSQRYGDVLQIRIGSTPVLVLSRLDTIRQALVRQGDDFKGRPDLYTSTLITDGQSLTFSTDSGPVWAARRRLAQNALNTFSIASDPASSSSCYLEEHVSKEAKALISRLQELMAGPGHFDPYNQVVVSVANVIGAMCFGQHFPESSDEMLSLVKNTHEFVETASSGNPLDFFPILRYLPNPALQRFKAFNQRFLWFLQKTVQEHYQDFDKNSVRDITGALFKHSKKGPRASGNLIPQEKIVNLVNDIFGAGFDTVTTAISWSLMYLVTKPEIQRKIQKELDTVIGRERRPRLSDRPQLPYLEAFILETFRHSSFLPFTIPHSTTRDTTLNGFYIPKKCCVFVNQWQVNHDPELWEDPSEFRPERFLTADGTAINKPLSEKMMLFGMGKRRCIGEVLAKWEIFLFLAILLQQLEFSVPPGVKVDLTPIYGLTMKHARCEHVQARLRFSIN
Put plainly: CYP450 inhibition in human hepatic microsomes, CYP1A2. To be noted: liver microsomes. It is filed as in vitro ADME.

Another data set concerns the target CYP2C9 (Homo sapiens, UniProt P11712). The data set can be described thus: CYP450 inhibition in human hepatic microsomes, CYP2C9. The format is in vitro ADME. To be noted: liver microsomes, probe tolbutamide (hydroxylation to hydroxytolbutamide).
In the next data set the target is CYP2D6 (Homo sapiens, UniProt P10635). Put plainly: CYP450 inhibition in human hepatic microsomes, CYP2D6. It is filed as in vitro ADME. The settings on record: liver microsomes, probe bufuralol (hydroxylation to 4′-hydroxybufuralol).
CYP2D6, sequence (P10635 whole entry): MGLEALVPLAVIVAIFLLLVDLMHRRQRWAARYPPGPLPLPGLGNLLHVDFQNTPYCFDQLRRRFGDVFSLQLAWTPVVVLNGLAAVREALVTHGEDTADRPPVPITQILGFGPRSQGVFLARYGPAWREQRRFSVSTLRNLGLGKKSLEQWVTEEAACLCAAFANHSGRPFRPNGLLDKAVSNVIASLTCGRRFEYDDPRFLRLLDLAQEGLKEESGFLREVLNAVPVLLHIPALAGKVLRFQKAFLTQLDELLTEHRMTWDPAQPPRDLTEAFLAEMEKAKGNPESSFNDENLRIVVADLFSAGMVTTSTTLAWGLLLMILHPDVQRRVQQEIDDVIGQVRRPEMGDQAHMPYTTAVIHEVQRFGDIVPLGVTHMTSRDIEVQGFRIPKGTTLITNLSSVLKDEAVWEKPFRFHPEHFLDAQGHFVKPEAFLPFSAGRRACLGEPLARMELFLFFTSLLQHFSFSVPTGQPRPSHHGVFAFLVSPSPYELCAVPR
The subject of another data set is IP6Ks. To be noted: cited from earlier work.
A further data set relates to PP-IP5K. The settings on record: cited from earlier work.
The subject of the next data set is IP3-3K. The settings on record: PC12 cells, enhances neurite outgrowth; cited from earlier work.

CYP2C9, sequence (P11712 whole entry): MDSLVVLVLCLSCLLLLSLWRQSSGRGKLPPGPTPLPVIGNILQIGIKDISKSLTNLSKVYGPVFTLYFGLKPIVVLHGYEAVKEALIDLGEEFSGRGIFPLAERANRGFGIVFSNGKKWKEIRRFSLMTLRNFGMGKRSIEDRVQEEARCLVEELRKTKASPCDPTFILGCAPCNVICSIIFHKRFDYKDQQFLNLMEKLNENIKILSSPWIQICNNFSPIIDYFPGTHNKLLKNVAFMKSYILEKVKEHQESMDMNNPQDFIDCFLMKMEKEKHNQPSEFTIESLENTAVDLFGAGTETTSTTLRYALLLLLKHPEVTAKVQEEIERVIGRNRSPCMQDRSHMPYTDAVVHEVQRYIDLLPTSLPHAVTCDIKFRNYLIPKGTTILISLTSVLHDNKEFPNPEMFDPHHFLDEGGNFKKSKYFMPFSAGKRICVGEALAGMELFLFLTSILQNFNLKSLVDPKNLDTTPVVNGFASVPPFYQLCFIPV

The half-life is how long it takes for the measured level to halve. Read a high half-life as slow decline. For orientation: inhibition means how much of the control response was suppressed. A low value points to a weak effect. On to `O=[N+]([O-])c1ccc(CNc2nc(NCc3cccc(C(F)(F)F)c3)nc3[nH]cnc23)cc1` [TNP, N6-(4-nitrobenzyl)-N2-(3-(trifluoromethyl)benzyl)-9H-purine-2,6-diamine], for which, in the data set on DIO mice (12th day), the “Glucose disposal following glucose injection (GTT)” value is given as “efficient glucose disposal”. The “Glucose disposal following insulin injection (ITT)” value in the data set on DIO mice (17th day) is recorded as “disposes glucose more efficiently”. For the same compound, in the data set with DIO mice (18 days), the “Fatty liver (histology)” value is reported as “ameliorates fatty liver”, the Serum glycerol levels entry is “does not alter”, the Serum insulin level entry is “not significantly altered” and the “Serum levels of cholesterol or triglycerides” value is “not altered”. Moreover, the “Reduction of fat mass by treatment” value with DIO mice (18 days, DIO mice, QNMR) is given as about 3 g. Besides, the “Akt S473 phosphorylation in the IWAT depot, enhancement vs vehicle” value in the data set with DIO mice (18 days, densitometry) is 4 fold. Besides, in the data set with DIO mice (18 days, vs vehicle), the “Serum levels of AST and ALT” value is “less”; the “UCP1 mRNA expression in the IWAT” value is recorded as “higher”; the “Weight of the EWAT depot” value was “significantly less”. Moreover, the Daily energy intake entry in the data set on DIO mice (after 7 days) was “does not influence daily energy intake”. For the same compound, in the data set on IP6K1-KO mice (10 mg/kg BW daily, 10 weeks), the “TNP mediated weight loss” value was “resistant to Rev-TNP mediated weight loss”; the “Total fat, lean, and fluid masses” value is on record as “unaltered”. Moreover, the Body weight with IP6K1-KO mice (10 mg/kg BW daily, after 10-week of treatment) was about 33 g. For the same compound, the “Glucose disposal (GTT)” value with IP6K1-KO mice (after 5 weeks of TNP treatment) was “not altered”. The half-life at 1 μM in [1] was 32 min. For the same compound, on CYP1A2, the inhibition at 10 μM came to 86%. The compound also yielded an inhibition at 10 μM at CYP2C9 of 92%. The inhibition at 10 μM at CYP2D6 is 76%. Further, the “Potency on IP6Ks over IP3-3K” value in the data set with IP6Ks was 70 fold. In addition, the “Effect on the 1-IP7 generating enzyme PP-IP5K” value in the data set on PP-IP5K is recorded as “does not influence”. Besides, the “Concentrations at which TNP inhibits IP3-3K” value in the data set on IP3-3K was 20 to 40 µM.
